This note sets out measurements from ChEMBL document CHEMBL4130408, “Photoactivation provides a mechanistic explanation for pan-assay interference behaviour of 2-aminopyrroles in lipoxygenase inhibition” (Eur J Med Chem, 2017).

The target in the experiment is T1, Polyunsaturated fatty acid lipoxygenase ALOX15 (Homo sapiens) (UniProt P16050).
T1 sequence (whole entry): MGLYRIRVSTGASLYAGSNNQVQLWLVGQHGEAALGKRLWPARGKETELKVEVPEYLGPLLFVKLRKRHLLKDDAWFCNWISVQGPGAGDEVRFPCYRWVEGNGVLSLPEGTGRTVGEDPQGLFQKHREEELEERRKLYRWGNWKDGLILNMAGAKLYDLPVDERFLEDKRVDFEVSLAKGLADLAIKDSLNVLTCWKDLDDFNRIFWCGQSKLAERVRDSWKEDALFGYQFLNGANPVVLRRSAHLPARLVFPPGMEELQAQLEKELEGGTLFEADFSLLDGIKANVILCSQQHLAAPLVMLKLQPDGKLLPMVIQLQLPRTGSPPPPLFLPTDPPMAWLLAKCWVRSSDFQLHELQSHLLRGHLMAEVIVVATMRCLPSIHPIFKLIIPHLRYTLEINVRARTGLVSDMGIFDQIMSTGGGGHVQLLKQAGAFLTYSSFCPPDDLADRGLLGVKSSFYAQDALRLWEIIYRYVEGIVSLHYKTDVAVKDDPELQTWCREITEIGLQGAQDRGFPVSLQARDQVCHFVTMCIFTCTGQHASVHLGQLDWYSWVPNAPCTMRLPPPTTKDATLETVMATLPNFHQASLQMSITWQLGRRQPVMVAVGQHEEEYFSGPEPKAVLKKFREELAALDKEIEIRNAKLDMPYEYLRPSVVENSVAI
Briefly: Inhibition of recombinant human 15-LOX-1 expressed in Escherichia coli BL21(DE3) assessed as residual activity at 50 uM using linoleic acid as substrate preincubated for 10 mins followed by substrate addition. In a few lines: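 h-15-LOX-1 (1:100 enzyme stock, 1:400 final) preincubated 10 min at room temperature with inhibitor in 25 mM HEPES pH 7.4, then linoleic acid added to 25 µM final (inhibitor 50 µM final). 13(S)-HpODE formation read as A234 over time, rate taken from linear part within first 16 min; no-inhibitor = 100%, no-enzyme = 0%. Triplicate.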

Each structure is given as a SMILES string.

With `NC(=O)c1c(N)[nH]c(C(=O)c2ccccc2)c1-c1ccc(Br)cc1`, the Activity came to 99.3%.
As for `Nc1[nH]c(C(=O)c2ccccc2)c(-c2ccc(Cl)cc2)c1C(=O)N1CCCC1`, the Activity was found to be 123%.
Consider `Nc1[nH]c(C(=O)c2ccc(Br)cc2)c(-c2ccc(F)cc2)c1C(=O)NCCc1c[nH]c2ccccc12`, for which the Activity was 68.9%.
Regarding `CC(C)(C)C(=O)c1c(N)[nH]c(C(=O)c2ccccc2)c1-c1ccc(Cl)cc1`, the Activity came to 94.5%.
Under `COc1ccc(-c2c(C(=O)c3ccccc3)[nH]c(N)c2C(=O)c2ccc(Br)cc2)cc1OC` stands 94.7%; under `Nc1[nH]c(C(=O)c2ccc(Br)cc2)c(-c2ccc(Br)cc2)c1C(=O)N1CCOCC1`, 87%; under `COc1ccccc1CCNC(=O)c1c(N)[nH]c(C(=O)c2ccccc2)c1-c1ccc(Cl)cc1Cl`, 91.7%.
`Nc1[nH]c(C(=O)c2ccc(Br)cc2)c(-c2ccc3c(c2)OCO3)c1C(=O)NCCc1c[nH]c2ccccc12`: the Activity was found to be 75.9%.
Take `Nc1[nH]c2cc(Cl)ccc2c1C(=O)N1CCOCC1`: the Activity was determined as 107%.
Turning to `COc1cc(-c2c(C(=O)c3ccccc3)[nH]c(N)c2C(N)=O)ccc1F`, the Activity worked out at 110%.
Turning to `Nc1[nH]c(C(=O)c2ccccc2)c(-c2ccc3ccccc3c2)c1C(=O)NC1CC1`, the Activity amounted to 83.5%.
With `Nc1[nH]c(C(=O)c2ccccc2)c(-c2ccc3ccccc3c2)c1C(=O)NCc1ccc(-c2ccccc2)cc1`, the Activity is 122%.
Then `Nc1[nH]c(C(=O)c2ccccc2)c(-c2ccncc2)c1C(=O)NCc1cccc2ccccc12`, with 95.1%.
Consider `Nc1[nH]c(C(=O)c2ccccc2)c(-c2ccc(Br)cc2)c1C(=O)NCCCN1CCOCC1`, for which the Activity turned out to be 104%.
Take `Nc1[nH]c(C(=O)c2ccccc2)c(-c2cccc3ccccc23)c1C(=O)c1cccs1`: the Activity was found to be 73.7%.
Then `Nc1[nH]c(C(=O)c2ccccc2)c(-c2cccc3ccccc23)c1C(=O)NCc1ccc(F)c(F)c1`, with 62.2%; and `COc1ccc(CNC(=O)c2c(N)[nH]c(C(=O)c3ccccc3)c2-c2ccc3ccccc3c2)cc1OC`, with 120%.
`Nc1[nH]c(C(=O)c2ccccc2)c(-c2ccncc2)c1C(=O)NCCc1c[nH]c2ccccc12`: the Activity was 106%.
Under `Nc1[nH]c(C(=O)c2ccccc2)c(-c2ccc3c(c2)OCO3)c1C(=O)NCCc1c[nH]c2ccccc12` stands 62.7%; under `Nc1[nH]c(C(=O)c2ccccc2)c(-c2ccc3ccccc3c2)c1C(=O)NCc1ccc(F)cc1`, 86%.
Under `COC(=O)c1c(N)[nH]c(C(=O)c2ccccc2)c1-c1ccc(Br)cc1` stands 94%; under `Nc1[nH]c(C(=O)c2ccccc2)c(-c2cccc3ccccc23)c1C(=O)c1c(-c2ccccc2)[nH]c2ccccc12`, 89.9%.
Consider `Cc1ccccc1-c1c(C(=O)c2ccccc2)[nH]c(N)c1C(=O)NCCc1c[nH]c2ccccc12`, for which the Activity turned out to be 62.5%.
Consider `Nc1[nH]c(C(=O)c2ccc(Br)cc2)c(-c2ccc(Cl)c(Cl)c2)c1C(=O)NCCc1c[nH]c2ccccc12`, for which the Activity was 50%.
Under `COc1ccc(C(=O)c2[nH]c(N)c(C(N)=O)c2-c2ccc(OC)c(OC)c2)cc1` stands 58%; under `Nc1[nH]c(C(=O)c2ccc(Br)cc2)c(-c2ccccc2Cl)c1C(=O)NCCc1c[nH]c2ccccc12`, 71%.
Regarding `Nc1[nH]c(C(=O)c2ccccc2)c(-c2ccc(Cl)cc2)c1C(=O)O`, the Activity was found to be 87.9%.
As for `COc1ccc(C(=O)c2[nH]c(N)c(C(=O)NCCc3c[nH]c4ccccc34)c2-c2ccc(Cl)c(Cl)c2)cc1`, the Activity is 41.9%.
As to `COc1ccc(-c2c(C(=O)c3ccccc3)[nH]c(N)c2C(=O)c2ccccc2)cc1OC`, the Activity fell in the range of 97.9 to 105%.
`Nc1[nH]c(C(=O)c2ccccc2)c(-c2ccc(Cl)cc2Cl)c1C(=O)NCCc1c[nH]c2ccccc12`: the Activity amounted to 22.8%.
With `Nc1[nH]c2cc(C(F)(F)F)ccc2c1C(=O)NC1CCCCC1`, the Activity turned out to be 125%.
Regarding `Nc1[nH]c(C(=O)c2ccccc2)c(-c2ccc(F)cc2)c1C(=O)c1c[nH]c2ccccc12`, the Activity worked out at 116%.
For the compound `Nc1[nH]c(C(=O)c2ccccc2)c(-c2cc(F)ccc2Br)c1C(=O)NCCc1c[nH]c2ccccc12`, the Activity was -29.7%.
Turning to `Nc1[nH]c(C(=O)c2ccc(Br)cc2)c(-c2ccncc2)c1C(=O)NCCc1c[nH]c2ccccc12`, the Activity worked out at 86.1%.
In the case of `NC(=O)c1c(N)[nH]c(C(=O)c2ccccc2)c1-c1ccncc1`, the Activity was 98.9%.
Turning to `Nc1[nH]c(C(=O)c2ccccc2)c(-c2ccc(Cl)cc2Br)c1C(=O)c1cccs1`, the Activity is 91.2%.
Under `Nc1[nH]c(C(=O)c2ccccc2)c(-c2ccccc2C(F)(F)F)c1C(=O)NCCc1c[nH]c2ccccc12` stands 45.5%; under `NC(=O)c1c(N)[nH]c(C(=O)c2ccccc2)c1-c1cccc2ccccc12`, 69.2%; under `Nc1[nH]c(C(=O)c2ccc(Br)cc2)c(-c2ccc(Br)cc2)c1C(=O)NCCc1c[nH]c2ccccc12`, 30.6%.
Take `NC(=O)c1c(N)[nH]c(C(=O)c2ccccc2)c1-c1ccccc1`: the Activity worked out at 116%.
Under `Nc1[nH]c(C(=O)c2ccccc2)c(-c2ccc(Br)cc2)c1C(=O)N1CCN(CCO)CC1` stands 100%; under `Nc1[nH]c(C(=O)c2ccc(Br)cc2)c(-c2cccc3ccccc23)c1C(=O)NCCc1c[nH]c2ccccc12`, 46.7%; under `NC(=O)c1c(N)[nH]c(C(=O)c2ccccc2)c1-c1ccccn1`, 82.1%.
`Cc1ccc(S(=O)(=O)n2c(-c3ccccc3)cc(C(=O)NC3CC3)c2N)cc1`: the Activity stood at 92.2%.
Turning to `COc1ccc(-c2c(C(=O)c3ccccc3)[nH]c(N)c2C(N)=O)cc1OC`, the Activity came out at 117%.
On to `Nc1[nH]c(C(=O)c2ccccc2)c(-c2ccc(Br)cc2)c1C(=O)c1ccc(Br)cc1`, for which the Activity worked out at 62.2%.
As for `CC(C)(C)C(=O)c1c(N)[nH]c(C(=O)c2ccccc2)c1-c1c(F)cccc1F`, the Activity worked out at 91.9%.
Turning to `CCCCCCCCCCCCCCNC(=O)c1c(N)[nH]c(C(=O)c2ccc(Br)cc2)c1-c1ccc(Br)cc1`, the Activity amounted to 99.2%.
`Nc1[nH]c2ccccc2c1C(=O)NC1CC1`: the Activity was determined as 126%.
Then `Nc1[nH]c(C(=O)c2ccccc2)c(-c2ccccn2)c1C(=O)c1c[nH]c2ccccc12`, with 104%; and `CC(C)(C)C(=O)c1c(N)[nH]c(C(=O)c2ccccc2)c1-c1ccc(Cl)cc1Cl`, with 79.9%.
Then `Nc1[nH]c(C(=O)c2ccccc2)c(-c2ccc([N+](=O)[O-])cc2)c1C(=O)NCCc1c[nH]c2ccccc12`, with 54.3%.
On to `COC(=O)c1c(N)[nH]c(C(=O)c2ccccc2)c1-c1ccccc1Br`, for which the Activity came to 74.8%.
Then `NC(=O)c1c(N)[nH]c(C(=O)c2ccccc2)c1-c1cccnc1`, with 99.1%; and `Nc1[nH]c(C(=O)c2ccccc2)c(-c2c(F)cccc2Cl)c1C(=O)NCCc1c[nH]c2ccccc12`, with 92.7%; and `NC(=O)c1c(N)[nH]c(C(=O)c2ccccc2)c1-c1ccccc1Br`, with 87.4%.
Then `CC(C)(C)C(=O)c1c(N)[nH]c(C(=O)c2ccccc2)c1-c1ccccc1Br`, with 82.9%; and `Nc1[nH]c(C(=O)c2ccccc2)c(-c2cccc3ccccc23)c1C(=O)NC1CCCCC1`, with 65.6%.
As to `COc1ccc2cccc(-c3c(C(=O)c4ccc(Br)cc4)[nH]c(N)c3C(=O)NCc3ccc(F)c(F)c3)c2c1`, the Activity was 86.3%.
As for `NC(=O)c1c(N)[nH]c(C(=O)c2ccccc2)c1-c1ccccc1C(F)(F)F`, the Activity was 93.6%.
Under `COc1cc(-c2c(C(=O)c3ccccc3)[nH]c(N)c2C(N)=O)ccc1O` stands 98.8%; under `CCCCNC(=O)c1c(N)[nH]c(C(=O)c2ccc(F)cc2)c1-c1ccc(Cl)cc1C`, 107%; under `Nc1[nH]c2ccccc2c1C(=O)NCCc1ccc(Cl)cc1Cl`, 104%.
For `Nc1[nH]c(C(=O)c2ccccc2)c(-c2ccc(Cl)cc2)c1C(=O)c1c[nH]c2ccc(Br)cc12`, the Activity was 50.9%.
Under `Nc1[nH]c(C(=O)c2ccccc2)c(-c2cccnc2)c1C(=O)NCCc1c[nH]c2ccccc12` stands 82.5%; under `Nc1[nH]c(C(=O)c2ccccc2)c(-c2ccccc2Br)c1C(=O)NCCc1ccc(Cl)cc1Cl`, 93.8%; under `COc1ccc(C(=O)c2[nH]c(N)c(C(=O)c3c[nH]c4ccccc34)c2-c2ccc(F)c(OC)c2)cc1`, 75.8%.
Turning to `COc1ccc(-c2c(C(=O)c3ccc(Br)cc3)[nH]c(N)c2C(=O)NCCc2c[nH]c3ccccc23)cc1OC`, the Activity amounted to 63.8%.
In the case of `Nc1[nH]c(C(=O)c2ccccc2)c(-c2ccc(Br)cc2)c1C(=O)c1cccs1`, the Activity came to 81.3%.
Under `Cc1[nH]c2ccccc2c1C(=O)c1c(N)[nH]c(C(=O)c2ccccc2)c1-c1ccc(Cl)cc1` stands 79.7%.
